Where “and” joins values, the source holds several entries; their conditions need not be identical. Identical values can stand only once.
How the values were obtained:
Mus musculus [1] = assay: Anticonvulsant activity is the ability to increase the survival time of mouse ssubjected to bicuculline induced seizures at 24 hr after pretreament with compound (3 mg/kg, ip); format: functional
Mus musculus [2] = assay: Evaluation of General motor activity in mouse 60 mins postinjection (ip) of 33 mg/kg*; format: functional
Summary of the method: (§1)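 Male BALB-c mice (18-24 g) given compound ip in 25% propylene glycol/water. Each was monitored singly for 60 min in an electronic activity monitor. Cumulative activity was expressed as % of vehicle control; mean ± SEM, n = 6, t test.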

[3] = target: GABA-A receptor; anion channel; assay: Inhibition of [3H]GABA binding to synaptic membranes from rat cerebellum; format: tissue-based
Summary of the method: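 [3H]GABA (15 nM) binding to rat cerebellum synaptic membranes. At least two concentrations above and below IC50, each at least in triplicate. IC50 was obtained by fitting linearized transformations of the data.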

Mus musculus [4] = assay: Uptake of the [14C]-compound in mouse brain 5 minutes after sc administration of 24 mg/kg.; format: functional; settings: route subcutaneous
Summary of the method: (§2)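 [14C]-labeled ester injected sc into mice in 25% propylene glycol/water. At the stated time, brain and liver were homogenized in SDS/urea/EDTA phosphate solvent, pH 7.4, and counted by liquid scintillation. Uptake was calculated per gram tissue (nmol/g).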

Mus musculus [5] = assay: Anticonvulsant activity is the ability to delay the onset of bicuculline induced seizures in mouse at 24 hr after pretreament with compound (30 mg/kg, ip); format: functional
Summary of the method: (§3)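 Mice given test article ip 24 h before bicuculline (0.3 mg/kg sc). Latency to onset of generalized tonic-clonic seizures was recorded in seconds and expressed as % of saline control. Means ± SEM, n ≥ 6 per group.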

Mus musculus [6] = assay: Evaluation of General motor activity in mouse 60 mins postinjection (ip) of 10 mg/kg; format: functional; summary of the method: as §1
Mus musculus [7] = assay: Anticonvulsant activity is the ability to delay the onset of bicuculline induced seizures in mouse at 24 hr after pretreament with compound (84 mg/kg, ip); format: functional; summary of the method: as §3
Mus musculus [8] = assay: Anticonvulsant activity is the ability to increase the survival time of mouse ssubjected to bicuculline induced seizures at 24 hr after pretreament with compound (30 mg/kg, ip); format: functional
Mus musculus [9] = assay: Brain penetration index is the ratio of the uptake in brain/liver X 100, 5 min after sc administration of 24 mg/kg of the [14C]-compound.; format: functional; settings: route subcutaneous
Summary of the method: (§4)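 [14C]-labeled ester injected sc into mice in 0.5 mL of 25% propylene glycol in water, killed at 5 min. Brain and liver were weighed and homogenized in SDS/6 M urea/EDTA phosphate solvent, pH 7.4, then counted by liquid scintillation. BPI = [brain]/[liver] × 100. Means ± SEM, n = 3.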

Mus musculus [10] = assay: Anticonvulsant activity is the ability to delay the onset of bicuculline induced seizures in mouse at 24 hr after pretreament with compound (16 mg/kg, ip); format: functional; summary of the method: as §3
Mus musculus [11] = assay: Uptake of the [14C]-compound in mouse liver 15 minutes after sc administration of 24 mg/kg.; format: functional; settings: route subcutaneous, in the assay text read “mouse brain” for “mouse liver”; summary of the method: as §2
Mus musculus [12] = assay: Anticonvulsant activity is the ability to increase the survival time of mouse ssubjected to bicuculline induced seizures at 24 hr after pretreament with compound (16 mg/kg, ip); format: functional
Rattus norvegicus [13] = species: Rattus norvegicus; assay: Enzymatic hydrolysis of cholesteryl [14C]-compound by Rat Brain Homogenate at 30 min; format: functional
Summary of the method: (§5)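 Cholesteryl-[14C]GABA ester (3 mg/mL) incubated at 37 °C with rat brain homogenate 10,000g supernatant (S1; 0.8 mg/mL protein). Aliquots were quenched with ethanol and run on silica TLC (CHCl3/MeOH/HOAc 18:6:1) to quantify unreacted substrate (nmol). Control was the initial substrate amount.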

Rattus norvegicus [14] = species: Rattus norvegicus; assay: Enzymatic hydrolysis of cholesteryl [14C]-compound by Rat Brain Homogenate at 60 min; format: functional; summary of the method: as §5
Mus musculus [15] = assay: Anticonvulsant activity is the ability to delay the onset of bicuculline induced seizures in mouse at 24 hr after pretreament with compound (3 mg/kg, ip); format: functional; summary of the method: as §3
Mus musculus [16] = assay: Uptake of the [14C]-compound in mouse liver 5 minutes after sc administration of 24 mg/kg.; format: functional; settings: route subcutaneous; summary of the method: as §2
[17] = Partition coefficient in 1-octanol/water system; format: physicochemical
Summary of the method: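 1-Octanol/water partition coefficient determined with the U-14C-labeled esters, read by radioactivity.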

Rattus norvegicus [18] = species: Rattus norvegicus; assay: Enzymatic hydrolysis of cholesteryl [14C]-compound by Rat Brain Homogenate at 10 min; format: functional; summary of the method: as §5
Mus musculus [19] = assay: Uptake of the [14C]-compound in mouse liver 180 min after sc administration of 24 mg/kg.; format: functional; settings: route subcutaneous, in the assay text read “mouse brain” for “mouse liver”; summary of the method: as §2
Mus musculus [20] = assay: Evaluation of General motor activity in mouse 60 mins postinjection (ip) of 3 mg/kg; format: functional; summary of the method: as §1
Mus musculus [21] = assay: Uptake of the [14C]-compound in mouse liver 60 minutes after sc administration of 24 mg/kg.; format: functional; settings: route subcutaneous, in the assay text read “mouse brain” for “mouse liver”
Mus musculus [22] = assay: Uptake of the [14C]-compound in mouse brain 15 minutes after sc administration of 90 mg/kg.; format: functional; settings: route subcutaneous; summary of the method: as §2
Mus musculus [23] = assay: Anticonvulsant activity is the ability to increase the survival time of mouse ssubjected to bicuculline induced seizures at 24 hr after pretreament with compound (50 mg/kg, ip); format: functional
Mus musculus [24] = assay: Anticonvulsant activity is the ability to delay the onset of bicuculline induced seizures in mouse at 24 hr after pretreament with compound (50 mg/kg, ip); format: functional; summary of the method: as §3
Mus musculus [25] = assay: Evaluation of General motor activity in mouse 60 mins postinjection (ip) of 36 mg/kg =; format: functional; summary of the method: as §1
Mus musculus [26] = assay: Uptake of the [14C]-compound in mouse brain 5 minutes after sc administration of 90 mg/kg.; format: functional; settings: route subcutaneous; summary of the method: as §2
Mus musculus [27] = assay: Anticonvulsant activity is the ability to delay the onset of bicuculline induced seizures in mouse at 24 hr after pretreament with compound (25 mg/kg, ip); format: functional; summary of the method: as §3
Mus musculus [28] = assay: Uptake of the [14C]-compound in mouse brain 45 minutes after sc administration of 90 mg/kg.; format: functional; settings: route subcutaneous; summary of the method: as §2
Mus musculus [29] = assay: Anticonvulsant activity is the ability to increase the survival time of mouse ssubjected to bicuculline induced seizures at 24 hr after pretreament with compound (12 mg/kg, ip); format: functional
Mus musculus [30] = assay: Anticonvulsant activity is the ability to increase the survival time of mouse ssubjected to bicuculline induced seizures at 24 hr after pretreament with compound (25 mg/kg, ip); format: functional
Mus musculus [31] = assay: Uptake of the [14C]-compound in mouse liver 5 minutes after sc administration of 90 mg/kg.; format: functional; settings: route subcutaneous
Summary of the method: (§6)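 Mice were given the 14C-labeled compound sc in 25% propylene glycol in water and killed at 5 min. Liver was removed, weighed and homogenized in 1% SDS in 6 M urea with 19 mM EDTA and 0.03 M phosphate, pH 7.4. Homogenate aliquots were counted by liquid scintillation, and uptake per gram of tissue was calculated. Mean ± SEM, n = 3.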

Mus musculus [32] = assay: Anticonvulsant activity is the ability to delay the onset of bicuculline induced seizures in mouse at 24 hr after pretreament with compound (17 mg/kg, ip); format: functional; summary of the method: as §3
Mus musculus [33] = assay: Brain penetration index is the ratio of the uptake in brain/liver X 100, 5 min after sc administration of 90 mg/kg of the [14C]-compound.; format: functional; settings: route subcutaneous; summary of the method: as §4
Mus musculus [34] = assay: Evaluation of General motor activity in mouse 60 mins postinjection (ip) of 12 mg/kg; format: functional; summary of the method: as §1
Mus musculus [35] = assay: Anticonvulsant activity is the ability to increase the survival time of mouse ssubjected to bicuculline induced seizures at 24 hr after pretreament with compound (36 mg/kg, ip); format: functional
Mus musculus [36] = assay: Anticonvulsant activity is the ability to delay the onset of bicuculline induced seizures in mouse at 24 hr after pretreament with compound (36 mg/kg, ip); format: functional; summary of the method: as §3
Mus musculus [37] = assay: Anticonvulsant activity is the ability to increase the survival time of mouse ssubjected to bicuculline induced seizures at 24 hr after pretreament with compound (17mg/kg, ip); format: functional
Mus musculus [38] = assay: Anticonvulsant activity is the ability to delay the onset of bicuculline induced seizures in mouse at 24 hr after pretreament with compound (12mg/kg, ip); format: functional; summary of the method: as §3
[39] = Partition coefficient in 1-octanol/water system measured using radio active compounds; format: physicochemical
Summary of the method: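 1-Octanol/water partition coefficient, measured with the 14C-labeled compounds.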

Mus musculus [40] = assay: Evaluation of General motor activity in mouse at dose 200 mg/kg; format: functional; summary of the method: as §1
Mus musculus [41] = assay: Uptake of the [14C]-compound in mouse brain 5 minutes after sc administration of 74 mg/kg.; format: functional; settings: route subcutaneous; summary of the method: as §2
Mus musculus [42] = assay: Brain penetration index is the ratio of the uptake in brain/liver X 100, 5 min after sc administration of 74 mg/kg of the [14C]-compound.; format: functional; settings: route subcutaneous; summary of the method: as §4
Mus musculus [43] = assay: Uptake of the [14C]-compound in mouse liver 5 minutes after sc administration of 74 mg/kg.; format: functional; settings: route subcutaneous; summary of the method: as §6
Mus musculus [44] = assay: Evaluation of General motor activity in mouse 60 mins postinjection (ip) of 60 mg/kg; format: functional; summary of the method: as §1
Mus musculus [45] = assay: Evaluation of General motor activity in mouse 60 mins postinjection (ip) of 128 mg/kg; format: functional; summary of the method: as §1
Mus musculus [46] = assay: Evaluation of General motor activity in mouse 60 mins postinjection (ip) of 16 mg/kg; format: functional; summary of the method: as §1
Mus musculus [47] = assay: Uptake of the [14C]-compound in mouse brain 5 minutes after sc administration of 41 mg/kg.; format: functional; settings: route subcutaneous; summary of the method: as §2
Mus musculus [48] = assay: Uptake of the [14C]-compound in mouse liver 5 minutes after sc administration of 41 mg/kg.; format: functional; settings: route subcutaneous; summary of the method: as §6
Mus musculus [49] = assay: Uptake of the [14C]-compound in mouse brain 15 minutes after sc administration of 41 mg/kg.; format: functional; settings: route subcutaneous; summary of the method: as §2
Mus musculus [50] = assay: Brain penetration index is the ratio of the uptake in brain/liver X 100, 5 min after sc administration of 41 mg/kg of the [14C]-compound.; format: functional; settings: route subcutaneous; summary of the method: as §4

CC(C)CCCC(C)C1CCC2C3CC=C4CC(OC(=O)CCCN)CCC4(C)C3CCC12C (configuration not stated)
Survival time (Mus musculus [1]): 95 | Motor activity (Mus musculus [2]): 15 | IC50 [3]: 10 µM | Brain concentration (Mus musculus [4]): 0.17 nmol/g | Onset seizure (Mus musculus [5]): 130 | Motor activity (Mus musculus [6]): 49 | Onset seizure (Mus musculus [7]): 137 | Survival time (Mus musculus [8]): 104 | Brain penetration index (Mus musculus [9]): 25% | Onset seizure (Mus musculus [10]): 129 | Brain concentration (Mus musculus [11]): 0.67 nmol/g | Survival time (Mus musculus [12]): 101 and 109 | Amount of unreacted substrate (Rattus norvegicus [13]): 43.5 | Amount of unreacted substrate (Rattus norvegicus [14]): 34.5 | Onset seizure (Mus musculus [15]): 120 | Liver concentration (Mus musculus [16]): 0.69 nmol/g | K [17]: 110 | Amount of unreacted substrate (Rattus norvegicus [18]): 53 | Brain concentration (Mus musculus [19]): 0.6 nmol/g | Motor activity (Mus musculus [20]): 67 | Brain concentration (Mus musculus [21]): 0.79 nmol/g

CC/C=C/C/C=C/C/C=C/CCCCCCCCOC(=O)CCCN
Brain concentration (Mus musculus [22]): 11 nmol/g | Survival time (Mus musculus [23]): 63 | Onset seizure (Mus musculus [24]): 40 | IC50 [3]: 40 µM | Motor activity (Mus musculus [25]): 74 | Brain concentration (Mus musculus [26]): 3.5 nmol/g | Onset seizure (Mus musculus [27]): 78 | Brain concentration (Mus musculus [28]): 24.9 nmol/g | Survival time (Mus musculus [29]): 118 | Survival time (Mus musculus [30]): 68 | Liver concentration (Mus musculus [31]): 142 nmol/g | Onset seizure (Mus musculus [32]): 73 | Brain penetration index (Mus musculus [33]): 2% | Motor activity (Mus musculus [34]): 90 | Survival time (Mus musculus [35]): 62 | Onset seizure (Mus musculus [36]): 50 | Survival time (Mus musculus [37]): 111 | Onset seizure (Mus musculus [38]): 102

NCCCC(=O)O [GAMMA-AMINOBUTYRIC ACID]
K [39]: 0.004 | Motor activity (Mus musculus [40]): 100

CCCCOC(=O)CCCN
Brain concentration (Mus musculus [41]): 19.2 nmol/g | Brain penetration index (Mus musculus [42]): 74% | Liver concentration (Mus musculus [43]): 28 nmol/g | Motor activity (Mus musculus [44]): 89 | Motor activity (Mus musculus [45]): 83

C[C@@H]1CC2C3CCC4=CC(=O)C=CC4(C)C3(F)C(O)CC2(C)C1(O)C(=O)COC(=O)CCCN (some centres not stated)
Motor activity (Mus musculus [46]): 94 | Brain concentration (Mus musculus [47]): 8.7 nmol/g | Liver concentration (Mus musculus [48]): 10.8 nmol/g | K [17]: 0.9 | Brain concentration (Mus musculus [49]): 21.5 nmol/g | Brain penetration index (Mus musculus [50]): 81%
